Legend:
HFF cells [1] = test: Crystal violet proliferation assay; type: cell-based, human; conditions: up to 4 d, total cell number by crystal violet
[2] = tested on: consensus adhesome proteins; conditions: three other studies; ref Horton et al., 2015b; cited from earlier work
NIH3T3 cells = test: Immunofluorescence of IACs in NIH3T3 cells; type: cell-based, mouse; conditions: NIH3T3 on FN, 3 µM FAK [i] or 10 µM PF228, 1 h
HFF cells [3] = test: Immunofluorescence of IACs in HFF cells; type: cell-based, human; conditions: HFFs prespread on FN, 3 µM FAK [i] or 10 µM PF228, 1 h
In short: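 Cells were grown on FN-coated (10 µg/ml) coverslips or glass-bottom dishes. HFFs were spread on FN for 1 h before inhibitor or DMSO was added. Cells were fixed in 4% paraformaldehyde for 7 min, then permeabilized with 0.5% Triton X-100 for 10 min. Primary antibodies were applied for 1 h and secondaries for 30 min, in 2% BSA at RT. Stained areas >10 pixels were normalized to total cell area, with count and size per cell.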

In the case of CN1CCN(CCOc2cc(OC3CCOCC3)c3c(Nc4c(Cl)ccc5c4OCO5)ncnc3c2)CC1 [Src [i], N-(5-chloro-1,3-benzodioxol-4-yl)-7-[2-(4-methylpiperazin-1-yl)ethoxy]-5-(tetrahydro-2H-pyran-4-yloxy)quinazolin-4-amine], the “inhibition of proliferation relative to DMSO” value (HFF cells [1]) is reported as 30%.
In the case of Cc1ccc2c(c1)C(=O)C1(O)CCN(c3ccccc3)C1=N2 (stereo not drawn) [blebbistatin], the “consensus adhesome proteins, mean fold decrease upon blebbistatin treatment” value [2] is listed as 2.1 fold.
With CS(=O)(=O)c1cccc(CNc2nc(Nc3ccc4c(c3)CCC(=O)N4)ncc2C(F)(F)F)c1 [PF228] the “FAK^Y397 levels by immunofluorescence” value (NIH3T3 cells) was “reduction of FAK^Y397 levels”, the “vinculin- or paxillin-containing IACs” value (NIH3T3 cells) was “did not affect” and the “FAK^Y397 levels by immunofluorescence” value (HFF cells [3]) was “significantly reduced”. For the same compound, the “area and numbers of vinculin- or paxillin-containing IACs, and the actin cytoskeleton” value (HFF cells [3]) was “unaffected”.

Reference: article PMC4739608 (The Journal of Cell Biology, 2016)
